The source of these data is ChEMBL document CHEMBL1125507, “Synthesis and antihistaminic activity of some thiazolidin-4-ones” (J Med Chem, 1992).

Type in all cases: functional, tissue-based
For assay [1], the target named is T1, Histamine H1 receptor (Cavia porcellus, UniProt P31389). The assay is described as follows: (§1) In vitro for histamine H1 receptor antagonist activity against histamine-induced contractions on isolated guinea pig ileum. The settings on record: read-out: pA2 (converted).
Assay [2] concerns the target T1, Histamine H1 receptor. The assay is described as §1. Put shortly:
(§2)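 Isolated ileum from guinea pigs of either sex (~250 g), tested with racemates. Percent inhibition is taken against the submaximal contraction to 0.5 μM histamine without drug, with six observations per drug concentration. IC50 is the concentration giving 50% inhibition. pA2 = −log KB by Schild, where KB = B/(x−1) and x is the histamine half-maximal concentration ratio with/without antagonist.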

Assay [3] concerns the target T1, Histamine H1 receptor. The assay is described as follows: Compound was tested in vitro for histamine H1-antagonist activity against histamine-induced contractions on isolated guinea pig ileum. The method, boiled down:
as §2

T1 sequence (P31389 whole entry): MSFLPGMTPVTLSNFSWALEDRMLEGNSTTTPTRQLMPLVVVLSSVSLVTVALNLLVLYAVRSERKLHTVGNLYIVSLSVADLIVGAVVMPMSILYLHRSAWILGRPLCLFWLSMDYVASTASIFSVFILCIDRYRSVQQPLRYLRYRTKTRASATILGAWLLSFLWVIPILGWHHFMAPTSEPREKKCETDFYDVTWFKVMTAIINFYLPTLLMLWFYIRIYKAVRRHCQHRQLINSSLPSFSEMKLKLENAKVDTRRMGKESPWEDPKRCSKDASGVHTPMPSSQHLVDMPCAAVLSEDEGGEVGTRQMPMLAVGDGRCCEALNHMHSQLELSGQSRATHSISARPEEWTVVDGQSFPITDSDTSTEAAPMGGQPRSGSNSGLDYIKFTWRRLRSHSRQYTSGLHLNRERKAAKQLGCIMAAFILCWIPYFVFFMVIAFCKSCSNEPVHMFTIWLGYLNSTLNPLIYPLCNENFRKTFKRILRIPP

As for `CN(C)CCCN1C(=O)CSC1c1ccc(F)cc1` (configuration not stated), the Kb in assay [1] was 0.0794 µM. Besides, in assay [2], the IC50 is 24 µM.

Consider `CN(C)CCCN1C(=O)CSC1c1ccccc1` (configuration not stated), for which, in assay [1], the Kb is 0.0398 µM. The compound further displayed a 50% inhibitory concentration (IC50) in assay [2] of 20 µM.

`CN(C)CCN1C(=O)CSC1c1ccccc1` (configuration not stated): the half-maximal inhibitory concentration (IC50) in assay [2] is above 100 µM.

Turning to `CN(C)CCCN1C(=O)CSC1c1cccc([N+](=O)[O-])c1` (configuration not stated), in assay [1], the Kb is 3.98 µM. The same compound gave an IC50 in assay [2] above 100 µM.

Regarding `CN(C)CCCN1C(=O)CSC1c1cccc(Cl)c1` (configuration not stated), the Kb in assay [1] was 0.631 µM. The compound also came in with an IC50 in assay [2] of 2.2 µM.

With `CN(C)CCCN1C(=O)CSC1c1cccc(Br)c1` (configuration not stated), the Kb in assay [1] is 0.398 µM. 60 µM corresponded to half-maximal inhibition in assay [2] (IC50).

In the case of `CN(C)CCCN1C(=O)CSC1c1ccc(N)cc1` (configuration not stated), the Kb in assay [1] is 1 µM. This compound also yielded a half-maximal inhibitory concentration (IC50) in assay [2] of 40 µM.

As to `Cc1ccc(C2SCC(=O)N2CCCN(C)C)cc1` (configuration not stated), the Kb in assay [1] was 0.00501 µM. The compound also came in with a half-inhibitory concentration (IC50) in assay [2] of 1.2 µM.

Regarding `CN(C)CCCN1C(=O)CSC1c1ccc([N+](=O)[O-])cc1` (configuration not stated), in assay [1], the Kb is 6.31 µM. The IC50 in assay [2] was above 100 µM.

As to `CN(C)CCCN1C(=O)CSC1c1ccncc1` (configuration not stated), in assay [3], the concentration for half-maximal inhibition (IC50) was above 100 µM.

Consider `Cc1cccc(C2SCC(=O)N2CCCN(C)C)c1` (configuration not stated), for which the Kb in assay [1] was 0.02 µM. The compound further came in with a 50% inhibitory concentration (IC50) in assay [2] of 5 µM.

`COc1ccc(C2SCC(=O)N2CCCN(C)C)cc1` (configuration not stated): in assay [1], the Kb is 10 µM. This compound returned an IC50 in assay [2] above 100 µM.

With `CN(C)CCCN1C(=O)CSC1c1ccc(Cl)cc1` (configuration not stated), the Kb in assay [1] is 2.51 µM. In assay [2], this compound registered an IC50 of 21 µM.

For `COc1cccc(C2SCC(=O)N2CCCN(C)C)c1` (configuration not stated), the Kb in assay [1] was 0.398 µM. Further, the half-inhibitory concentration (IC50) in assay [2] is 25 µM.

Consider `CN(C)CCCN1C(=O)CSC1c1ccc(Br)cc1` (configuration not stated), for which, in assay [1], the Kb was 0.0398 µM. This compound also yielded a half-maximal inhibitory concentration (IC50) in assay [2] of 2.3 µM.

Consider `CC(C)c1ccc(C2SCC(=O)N2CCCN(C)C)cc1` (configuration not stated), for which, in assay [1], the Kb was 0.002 µM. In addition, the IC50 in assay [2] was determined as 1 µM.

`CN(C)CCCN1C(=O)CSC1c1cccc(F)c1` (configuration not stated): the Kb in assay [1] is 0.398 µM. Further, the IC50 in assay [2] stood at 3.1 µM.

The term IC50 denotes the concentration that gives 50% inhibition. The low end stands for greater potency in that assay, the high end for weaker potency in that assay.
